From ChEMBL document CHEMBL1149137, “Synthesis, screening, and molecular modeling of new potent and selective antagonists at the alpha 1d adrenergic receptor” (J Med Chem, 2004)

Tests used:
[1] = molecular target: T1, 5-hydroxytryptamine receptor 1A (Homo sapiens, UniProt P08908); experiment: Binding affinity to human 5-hydroxytryptamine 1A receptor was measured using [3H]-8-hydroxy-2-(di-n-propylamine) tetraline [3H]8-OH-DPAT) as radioligand
T1 sequence (P08908 whole entry): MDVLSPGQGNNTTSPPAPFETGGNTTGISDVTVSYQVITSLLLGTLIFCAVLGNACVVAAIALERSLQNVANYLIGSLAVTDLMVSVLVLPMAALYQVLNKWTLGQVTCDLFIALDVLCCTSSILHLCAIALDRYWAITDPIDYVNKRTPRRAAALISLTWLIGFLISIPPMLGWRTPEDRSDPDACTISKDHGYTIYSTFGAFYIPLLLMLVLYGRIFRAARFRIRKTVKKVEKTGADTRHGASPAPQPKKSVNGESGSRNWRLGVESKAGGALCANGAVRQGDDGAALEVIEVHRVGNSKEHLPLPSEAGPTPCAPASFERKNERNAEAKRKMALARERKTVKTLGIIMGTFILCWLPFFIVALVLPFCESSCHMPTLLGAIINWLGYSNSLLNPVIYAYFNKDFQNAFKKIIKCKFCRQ

[2] = molecular target: T2, Alpha-1D adrenergic receptor (Rattus norvegicus) (UniProt P23944); experiment: Fraction involved in salt bridge interactions with Asp3:11 part of the alpha-1D adrenergic receptor
T2 sequence (whole entry): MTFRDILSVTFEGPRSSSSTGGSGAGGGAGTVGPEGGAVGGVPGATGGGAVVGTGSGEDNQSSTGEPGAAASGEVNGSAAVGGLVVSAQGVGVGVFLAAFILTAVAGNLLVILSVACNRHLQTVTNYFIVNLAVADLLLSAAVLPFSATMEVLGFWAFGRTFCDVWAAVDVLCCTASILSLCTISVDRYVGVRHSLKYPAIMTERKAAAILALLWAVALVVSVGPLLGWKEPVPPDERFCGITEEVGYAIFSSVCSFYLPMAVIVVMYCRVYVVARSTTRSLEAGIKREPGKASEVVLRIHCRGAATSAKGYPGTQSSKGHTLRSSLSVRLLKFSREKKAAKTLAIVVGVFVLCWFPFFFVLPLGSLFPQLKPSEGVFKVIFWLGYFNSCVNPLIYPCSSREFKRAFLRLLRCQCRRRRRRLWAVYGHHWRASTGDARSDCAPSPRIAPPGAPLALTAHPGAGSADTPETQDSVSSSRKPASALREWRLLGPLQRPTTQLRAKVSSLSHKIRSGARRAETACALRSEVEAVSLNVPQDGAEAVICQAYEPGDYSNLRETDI
In short: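 Comparative models were built on a rhodopsin template and refined by energy minimization and MD. Docking used MCSS, and the value is the fraction of substituted phenylpiperazines forming a salt bridge with receptor Asp3:11.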

[3] = molecular target: T2, Alpha-1D adrenergic receptor (Rattus norvegicus); conditions: Aorta
[4] = molecular target: Alpha-1D adrenergic receptor (Homo sapiens) (UniProt P25100); experiment: Binding affinity to the adrenergic receptor alpha-1D of cloned human receptor
[5] = molecular target: T3, Alpha-1A adrenergic receptor (Rattus norvegicus) (UniProt P43140); conditions: Vas deferens
T3 sequence (whole entry): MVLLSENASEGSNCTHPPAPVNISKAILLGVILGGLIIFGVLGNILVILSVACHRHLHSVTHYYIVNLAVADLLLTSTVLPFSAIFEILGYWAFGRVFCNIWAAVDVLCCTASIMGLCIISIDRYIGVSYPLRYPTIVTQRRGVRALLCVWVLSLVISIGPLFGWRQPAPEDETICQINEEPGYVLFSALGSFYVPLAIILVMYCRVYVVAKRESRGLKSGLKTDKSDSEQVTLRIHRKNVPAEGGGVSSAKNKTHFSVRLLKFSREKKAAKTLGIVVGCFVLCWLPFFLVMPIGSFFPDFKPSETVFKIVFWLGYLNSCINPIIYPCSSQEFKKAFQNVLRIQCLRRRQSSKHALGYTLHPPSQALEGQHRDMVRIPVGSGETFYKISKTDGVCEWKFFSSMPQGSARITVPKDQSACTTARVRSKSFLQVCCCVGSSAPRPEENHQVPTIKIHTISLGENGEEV

Row | SMILES | Ki [1] [nM] | Activity [2] | pKB [3] | Ki [4] [nM] | pKB [5]
1 | COc1ccccc1N1CCN(CCN2C(=O)CC3(CCCC3)CC2=O)CC1 [BMY-7378] | 0.8 | 0.3 |  |  | 
2 | O=C1CC2(CCCC2)CC(=O)N1CCN1CCN(c2cc(Cl)ccc2Cl)CC1 |  | 0.4 | 8.99 | 0.13 | 
3 | O=C1CC2(CCCC2)CCN1CCN1CCN(c2cc(Cl)ccc2Cl)CC1 |  |  | 8.89 | 0.11 | 7
